# According to ChEMBL document CHEMBL1671756, “In vitro and in vivo antifungal susceptibilities of the Mucoralean fungus Cunninghamella” (2010):
# Activity calls are given as the source filed them. The rule behind the calls is not given here.
# What was measured:
# Format in all cases: functional, organism-based
# [1] = system: Cunninghamella bertholletiae; test: Antifungal activity against Cunninghamella bertholletiae UTHSC 03-2241 infected in neutropenic OF1 mouse assessed as increase in mouse survival rate at 0.8 mg/kg, iv qd administered 1 day after infection for 7 days relative to untreated control; design: dose 0.8 mg/kg
# In short: (§1)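 Male OF1 mice (~30 g) were made neutropenic with cyclophosphamide 200 mg/kg i.p. plus 5-fluorouracil 150 mg/kg i.v. 1 day before challenge. Challenge was 1 × 10⁴ CFU sporangiospores in 0.2 ml saline via the lateral tail vein. Mice got ceftazidime 5 mg/day s.c. on days 1–7. Dosing started 24 h post-challenge for 7 days. There were 10 mice/group, observed daily for 20 days. Kaplan-Meier analysis with log-rank test.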
# [2] = system: Cunninghamella bertholletiae; test: Antifungal activity against Cunninghamella bertholletiae UTHSC 04-2581 infected in neutropenic OF1 mouse assessed as increase in mouse survival rate at 0.8 mg/kg, iv qd administered 1 day after infection for 7 days relative to untreated control; design: dose 0.8 mg/kg; in short: as §1
# [3] = system: Cunninghamella bertholletiae; test: Antifungal activity against Cunninghamella bertholletiae FMR-9598 infected in neutropenic OF1 mouse assessed as decreased fungal load in lung at 0.8 mg/kg, iv qd administered 1 day post infection measured after 4 to 5 days relative to untreated control; design: dose 0.8 mg/kg
# In short: (§2)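 Neutropenic male OF1 mice (cyclophosphamide 200 mg/kg i.p. plus 5-fluorouracil 150 mg/kg i.v., day −1) were given 1 × 10⁴ CFU sporangiospores i.v. in 0.2 ml saline. Treatment from 24 h: 0.8 mg/kg i.v. or oral doses once daily; 10 mice per group. Killed at day 5 (day 4 if moribund). About half of brain, lungs and kidneys homogenized in saline; 10-fold dilutions plated on PDA for 24 h at 35°C; log₁₀ CFU/g tissue.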
# [4] = system: Cunninghamella bertholletiae; test: Antifungal activity against Cunninghamella bertholletiae FMR 9598 infected in neutropenic OF1 mouse assessed as increase in mouse survival rate at 0.8 mg/kg, iv qd administered 1 day after infection for 7 days relative to untreated control; design: dose 0.8 mg/kg; in short: as §1
# [5] = system: Cunninghamella bertholletiae; test: Antifungal activity against Cunninghamella bertholletiae UTHSC 05-2275 infected in neutropenic OF1 mouse assessed as increase in mouse survival rate at 60 mg/kg, po qd administered 1 day after infection for 7 days relative to untreated control; design: dose 60 mg/kg
# In short: (§3)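 Male OF1 mice, about 30 g, made neutropenic with cyclophosphamide 200 mg/kg i.p. plus 5-fluorouracil 150 mg/kg i.v. 1 day before challenge. Infected i.v. via the lateral tail vein with 1 × 10⁴ CFU of hemacytometer-counted sporangiospores in 0.2 ml saline. Ceftazidime 5 mg/day s.c. on days 1–7. Oral treatment started 24 h after challenge; 10 mice per group; checked daily for 20 days; Kaplan-Meier mean survival time, log-rank test.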
# [6] = system: Cunninghamella bertholletiae; test: Antifungal activity against Cunninghamella bertholletiae UTHSC 03-2241 infected in neutropenic OF1 mouse assessed as increase in mouse survival rate at 60 mg/kg, po qd administered 1 day after infection; design: dose 60 mg/kg; in short: as §3
# [7] = system: Cunninghamella bertholletiae; test: Antifungal activity against Cunninghamella bertholletiae UTSCH 05-2275 infected in diabetic OF1 mouse assessed as decreased fungal load in kidney at 80 mg/kg, po qd administered 1 day post infection measured after 4 to 5 days relative to untreated control; design: dose 80 mg/kg
# In short: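 Male OF1 mice (mean 30 g) made diabetic with a single i.p. dose of streptozocin 210 mg/kg; blood glucose >250 mg/dl at day 10 qualified. Ceftazidime 5 mg/day s.c. given on days 1–7. Challenge by lateral tail vein with 1 × 10⁵ CFU sporangiospores in 0.2 ml saline. Oral dosing once daily for 7 days, starting 1 day after challenge. Untreated controls. Ten mice per group.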
# [8] = system: Cunninghamella bertholletiae; test: Antifungal activity against Cunninghamella bertholletiae FMR 9598 infected in neutropenic OF1 mouse assessed as increase in mouse survival rate at 60 mg/kg, po qd administered 1 day after infection for 7 days relative to untreated control; design: dose 60 mg/kg; in short: as §3
# [9] = system: Cunninghamella bertholletiae; test: Antifungal activity against Cunninghamella bertholletiae UTHSC 05-2275 infected in neutropenic OF1 mouse assessed as decreased fungal load in kidney at 40 mg/kg, po qd administered 1 day post infection measured after 4 to 5 days relative to untreated control; design: dose 40 mg/kg; in short: as §2
# [10] = system: Cunninghamella bertholletiae; test: Antifungal activity against Cunninghamella bertholletiae UTSCH 05-2275 infected in diabetic OF1 mouse assessed as decreased fungal load in brain at 60 mg/kg, po qd administered 1 day post infection measured after 4 to 5 days relative to untreated control; design: dose 60 mg/kg
# In short: (§4)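 Diabetic male OF1 mice (streptozocin 210 mg/kg i.p.; glucose above 250 mg/dl) were challenged i.v. with 1 × 10⁵ CFU sporangiospores. Oral once-daily dosing from day 1 for 7 days; 10 mice per group. Killed at day 5 (day 4 if moribund). About half of each organ homogenized in saline; serial 10-fold dilutions plated on PDA for 24 h at 35°C; log₁₀ CFU/g tissue.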
# [11] = system: Cunninghamella bertholletiae; test: Antifungal activity against Cunninghamella bertholletiae UTHSC 04-2581 infected in neutropenic OF1 mouse assessed as decreased fungal load in brain at 60 mg/kg, po qd administered 1 day post infection measured after 4 to 5 days relative to untreated control; design: dose 60 mg/kg; in short: as §2
# [12] = system: Cunninghamella bertholletiae; test: Antifungal activity against Cunninghamella bertholletiae UTSCH 05-2275 infected in diabetic OF1 mouse assessed as decreased fungal load in kidney at 60 mg/kg, po qd administered 1 day post infection measured after 4 to 5 days relative to untreated control; design: dose 60 mg/kg; in short: as §4
# [13] = system: Cunninghamella bertholletiae; test: Antifungal activity against Cunninghamella bertholletiae UTHSC 05-2275 infected in neutropenic OF1 mouse assessed as decreased fungal load in lung at 40 mg/kg, po qd administered 1 day post infection measured after 4 to 5 days relative to untreated control; design: dose 40 mg/kg; in short: as §2
SMILES,Activity [1],Activity [2],Activity [3],Activity [4],Activity [5],Activity [6],Activity [7],Activity [8],Activity [9],Activity [10],Activity [11],Activity [12],Activity [13]
C[C@@H]1[C@H](O)[C@@H](C)/C=C/C=C/C=C/C=C/C=C/C=C/C=C/[C@H](O[C@@H]2O[C@H](C)[C@@H](O)[C@H](N)[C@@H]2O)C[C@@H]2O[C@](O)(C[C@@H](O)C[C@@H](O)[C@H](O)CC[C@@H](O)C[C@@H](O)CC(=O)O[C@H]1C)C[C@H](O)[C@H]2C(=O)O [AMPHOTERICIN B],Active,Active,Active,inactive,,,,,,,,,
CC[C@@H]([C@H](C)O)n1ncn(-c2ccc(N3CCN(c4ccc(OC[C@@H]5CO[C@@](Cn6cncn6)(c6ccc(F)cc6F)C5)cc4)CC3)cc2)c1=O [POSACONAZOLE],,,,,Active,Active,Active,Active,Active,Active,Active,Active,Active
